In ChEMBL document CHEMBL4371033, “Highly Potent and Selective Plasmin Inhibitors Based on the Sunflower Trypsin Inhibitor-1 Scaffold Attenuate Fibrinolysis in Plasma” (J Med Chem, 2019):
Residues, ends and D or L forms follow the SMILES beside them.

Experiments:
Serine protease 1 = target: T1, Serine protease 1 (Bos taurus, UniProt P00760); experiment: Inhibition of bovine cationic trypsin using Bz-FVR-pNA as substrate after 30 mins
T1 sequence (P00760 whole entry): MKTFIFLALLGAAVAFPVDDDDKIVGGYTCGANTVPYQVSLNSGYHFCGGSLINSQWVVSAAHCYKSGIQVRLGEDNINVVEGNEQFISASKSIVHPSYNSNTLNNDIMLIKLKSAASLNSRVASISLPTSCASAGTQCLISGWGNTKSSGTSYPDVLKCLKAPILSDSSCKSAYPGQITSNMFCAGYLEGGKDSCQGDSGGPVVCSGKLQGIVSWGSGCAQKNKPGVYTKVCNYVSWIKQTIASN

Plasma kallikrein = Plasma kallikrein (Homo sapiens, UniProt P03952); experiment: Inhibition of plasma KLK (unknown origin) using Ac-NLTR-pNA as substrate after 30 mins relative to untreated control
Plasminogen [1] = target: T2, Plasminogen (Homo sapiens, UniProt P00747); experiment: Inhibition of plasmin in human plasma assessed as reduction in tPA and thrombin-induced fibrinolysis at 400 nM by fibrin light scattering analysis relative to control; assay type: cell-free
Outline: (§1)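 Pooled citrated human plasma with inhibitor in Tris-HCl pH 7.4, 150 mM NaCl, 30 mM CaCl2, plasma 1:5 final. Clotting and lysis started with tPA (1.5 nM) and thrombin (2.5 nM). Fibrin formation and lysis followed by light scattering at 405 nm over 1 h. Mean of three independent experiments, each with 12 technical replicates.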

Plasminogen [2] = target: T2, Plasminogen; experiment: Inhibition of plasmin in human plasma assessed as reduction in tPA and thrombin-induced fibrinolysis at 200 nM by fibrin light scattering analysis relative to control; assay type: cell-free; outline: as §1
Homo sapiens [3] = species on record: Homo sapiens; experiment: Selectivity index, ratio of IC50 for inhibition of activated beta-factor 9 (unknown origin) to IC50 for Inhibition of human plasmin
Homo sapiens [4] = species on record: Homo sapiens; experiment: Selectivity index, ratio of IC50 for inhibition of activated beta-factor 12 (unknown origin) to IC50 for Inhibition of human plasmin
Homo sapiens [5] = species on record: Homo sapiens; experiment: Selectivity index, ratio of IC50 for inhibition of uPA (unknown origin) to IC50 for Inhibition of human plasmin
Homo sapiens [6] = species on record: Homo sapiens; experiment: Selectivity index, ratio of IC50 for inhibition of matriptase (unknown origin) to IC50 for Inhibition of human plasmin

T2 sequence (P00747 97-580 limits assumed): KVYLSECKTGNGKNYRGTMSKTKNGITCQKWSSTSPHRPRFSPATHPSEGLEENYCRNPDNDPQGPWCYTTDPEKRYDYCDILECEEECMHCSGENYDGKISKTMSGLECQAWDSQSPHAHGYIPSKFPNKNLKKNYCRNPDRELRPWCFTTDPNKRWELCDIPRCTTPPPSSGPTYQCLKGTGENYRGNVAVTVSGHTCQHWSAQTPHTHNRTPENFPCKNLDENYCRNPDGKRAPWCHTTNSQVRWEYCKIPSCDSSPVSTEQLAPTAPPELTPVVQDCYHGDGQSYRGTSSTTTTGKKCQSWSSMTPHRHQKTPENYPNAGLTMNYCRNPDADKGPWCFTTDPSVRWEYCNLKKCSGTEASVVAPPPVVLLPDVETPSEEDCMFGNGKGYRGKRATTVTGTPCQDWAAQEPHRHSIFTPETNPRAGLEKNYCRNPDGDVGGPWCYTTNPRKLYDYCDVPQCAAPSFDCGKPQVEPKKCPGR
T2 sequence (P00747 581-810 limits assumed): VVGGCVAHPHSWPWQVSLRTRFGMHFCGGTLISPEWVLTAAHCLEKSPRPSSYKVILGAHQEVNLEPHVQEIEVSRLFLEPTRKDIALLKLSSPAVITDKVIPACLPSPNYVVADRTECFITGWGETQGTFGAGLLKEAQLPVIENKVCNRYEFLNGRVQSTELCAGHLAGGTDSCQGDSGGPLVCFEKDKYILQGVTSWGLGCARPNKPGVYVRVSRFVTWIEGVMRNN
Plasma kallikrein, sequence (P03952 20-390 limits assumed): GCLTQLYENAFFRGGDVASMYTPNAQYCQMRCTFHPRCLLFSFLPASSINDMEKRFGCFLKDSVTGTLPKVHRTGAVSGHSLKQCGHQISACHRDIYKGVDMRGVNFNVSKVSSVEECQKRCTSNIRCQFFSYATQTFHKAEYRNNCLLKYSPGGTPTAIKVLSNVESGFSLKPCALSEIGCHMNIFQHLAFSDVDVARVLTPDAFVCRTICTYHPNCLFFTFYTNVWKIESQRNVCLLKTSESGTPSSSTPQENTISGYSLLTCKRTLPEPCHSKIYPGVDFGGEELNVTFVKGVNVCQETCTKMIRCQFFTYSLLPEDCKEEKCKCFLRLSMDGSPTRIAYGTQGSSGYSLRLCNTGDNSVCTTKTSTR
Plasma kallikrein, sequence (P03952 391-638 limits assumed): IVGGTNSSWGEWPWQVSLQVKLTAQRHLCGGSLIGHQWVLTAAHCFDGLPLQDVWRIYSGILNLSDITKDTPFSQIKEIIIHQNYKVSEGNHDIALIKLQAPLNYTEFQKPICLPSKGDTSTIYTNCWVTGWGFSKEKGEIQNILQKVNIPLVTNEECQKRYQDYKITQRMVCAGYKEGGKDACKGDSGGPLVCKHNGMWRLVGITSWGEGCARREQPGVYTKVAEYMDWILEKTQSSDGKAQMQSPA

## CC[C@H](C)[C@@H]1NC(=O)[C@@H]2CCCN2C(=O)[C@@H]2CCCN2C(=O)[C@H](CCCCN)NC(=O)[C@H](CO)NC(=O)[C@H](CCCCN)NC(=O)[C@H](Cc2ccc(O)cc2)NC(=O)[C@@H]2CSSC[C@H](NC1=O)C(=O)N[C@@H](Cc1ccccc1)C(=O)N1CCC[C@H]1C(=O)N[C@@H](CC(=O)O)C(=O)NCC(=O)N[C@@H](CCCNC(=N)N)C(=O)N2 (HELM PEPTIDE1{C.F.P.D.G.R.C.Y.K.S.K.P.P.I}$PEPTIDE1,PEPTIDE1,1:R3-7:R3|PEPTIDE1,PEPTIDE1,1:R1-14:R2$$$V2.0)
Serine protease 1
  Ki: 160 nM
Plasma kallikrein
  Ki: > 50000 nM
Plasminogen [1]
  inhibition: 100%
Plasminogen [2]
  inhibition: 90%
Homo sapiens [3]
  Ratio IC50: > 1e+06
Homo sapiens [4]
  Ratio IC50: > 1e+06
Homo sapiens [5]
  Ratio IC50: > 1e+06
Homo sapiens [6]
  Ratio IC50: > 1e+06
